bovine MsrA act: activates bovine MsrA enzyme; activation, % at 10.6 µM; purified bovine MsrA, absorbance read-out; 360,000 tested, 0.3% active; in the data active means activation above about 7.5%
Rev-erbA mod: Rev-erb alpha (human) modulation. P20393. Rev-erbα–FITC-DNA binding, fluorescence polarization, 90 min. activity, % at 10 µM. 370,000 tested, 0.79% active;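 active means activity above about 14%, limit read from the data; passing the limit was not always enough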
Target sequence (P20393 whole entry, looked up): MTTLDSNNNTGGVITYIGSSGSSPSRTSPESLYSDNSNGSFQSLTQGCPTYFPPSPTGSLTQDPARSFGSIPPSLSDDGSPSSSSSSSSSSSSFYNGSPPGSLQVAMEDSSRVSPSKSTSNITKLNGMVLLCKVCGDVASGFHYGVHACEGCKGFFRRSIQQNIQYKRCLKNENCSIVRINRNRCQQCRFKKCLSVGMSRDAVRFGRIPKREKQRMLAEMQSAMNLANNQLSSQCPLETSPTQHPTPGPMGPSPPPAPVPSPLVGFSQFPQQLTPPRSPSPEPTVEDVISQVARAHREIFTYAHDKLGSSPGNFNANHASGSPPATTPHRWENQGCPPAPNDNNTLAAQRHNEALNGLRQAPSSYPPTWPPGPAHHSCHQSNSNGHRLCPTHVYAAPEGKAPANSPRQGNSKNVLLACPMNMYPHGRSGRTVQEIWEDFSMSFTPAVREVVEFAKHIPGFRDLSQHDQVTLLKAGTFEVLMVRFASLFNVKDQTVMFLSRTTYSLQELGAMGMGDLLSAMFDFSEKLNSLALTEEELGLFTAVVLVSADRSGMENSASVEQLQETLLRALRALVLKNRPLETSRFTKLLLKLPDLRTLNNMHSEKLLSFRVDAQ
MsrA inh: inhibitors of bovine MsrA. purified bovine MsrA, absorbance read-out. inhibition, % at 15.5 µM. 360,000 tested, 0.75% active. AID 651718; in the data active means inhibition above about 4.5%
ASAP1 inh: inhibitors of human ASAP1 ArfGAP activity | ASAP1-stimulated ARF1 GTP hydrolysis, GDP FP detection | inhibition, % at 16.5 µM | 360,000 tested, 0.19% active | AID 624377; in the data active means inhibition above about 25%
ARFGAP1 inhibitor: inhibitors of rat ARFGAP1. Arfgap1-stimulated ARF1 GTP hydrolysis, GDP FP detection. inhibition, % at 16.5 µM. 360,000 tested, 0.26% active. AID 651572;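 active means inhibition above a per-plate limit, mean inhibition of low control wells plus 3 SD, cut at about 25% in these data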
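Assay system: Rat Arfgap1 GAP domain (His6, aa 1-136), purified enzyme | Buffer or medium: HEPES 25 mM pH 7.5, NaCl 150 mM, MgCl2, DTT | Schedule: GTP hydrolysis reaction 2 h at 25 °C | Signal: FP of antibody-bound GDP Alexa 633 tracer, ex 620/em 688 nm | Measure: Percent inhibition of Arfgap1-stimulated GTP hydrolysis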
sPLA2-III inh: Inhibits HGIII-sPLA2 liposome hydrolysis, primary screen; QFRET BODIPY PC-A2 liposome hydrolysis, fluorescence; inhibition, % at 12.2 µM; 370,000 tested, 0.56% active; AID 743126;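 active means inhibition above mean plus 3 SD of compounds lying within the high and low control bounds, cut at about 19% in these data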
MsrA act confirm: bovine methionine sulfoxide reductase A activation confirmed; shares compounds with bovine MsrA act; purified bovine MsrA, absorbance read-out; activation, % at 10.6 µM; 1,000 tested, 12% active; AID 602270; in the data active means activation above about 4%;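 further: enzyme coupled to thioredoxin and thioredoxin reductase with NADPH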
Numbers stand for hits; - = inactive; . = no result given. Hits are enriched below; roughly 2.7% of the tested compounds scored in any of these assays.

SMILES	bovine MsrA act	Rev-erbA mod	MsrA inh	ASAP1 inh	ARFGAP1 inhibitor	sPLA2-III inh	MsrA act confirm
CCCCCc1ccc(OCCCC[n+]2ccccc2)c(CCCCC)c1	-	.	.	.	.	.	.
Cn1nc(C(=O)OCC(=O)Nc2cc(Cl)ccc2C#N)c2ccccc2c1=O	10	-	-	-	-	-	-
CCCCOc1ccccc1C1NC(=O)NC(C)=C1C(=O)OCc1ccco1 (centres undefined)	8.9	.	-	-	-	-	-
O=C(Cn1c(=O)oc2ccccc21)Nc1n[nH]c(=S)s1	7.9	-	-	-	-	-	5.5
NC[C@H]1O[C@H](O[C@H]2[C@H](O)[C@@H](O[C@H]3O[C@H](CO)[C@@H](O)[C@H](N)[C@H]3O)[C@H](N)C[C@@H]2N)[C@H](N)[C@@H](O)[C@@H]1O	.	-	.	.	.	.	.
COc1ccc(/C(C)=N/NC(=O)CNC(=O)c2ccco2)c(OC)c1	8.6	-	-	-	-	-	-
CC1(C)Cc2cccc(Oc3ccc(S(=O)(=O)N4CCCCC4)cn3)c2O1	7.7	-	-	-	-	-	-
CCN1CCN(C2=C(NS(=O)(=O)c3ccc(NC(C)=O)cc3)C(=O)c3ccccc3C2=O)CC1	8.9	-	-	-	-	-	-
Cc1cc(C)c(S(=O)(=O)/N=C2/C=C(Sc3ncn[nH]3)C(=O)c3ccccc32)cc1C	14	-	61	-	-	-	8.0
COc1cc(OC)c(C2SCCN2S(=O)(=O)c2ccc(F)cc2)cc1OC (centres undefined)	-	-	-	-	-	-	.
COC(=O)[C@H](C(C)C)N1Cc2nnn(Cc3ccc(C)cc3)c2-c2ccccc2S1(=O)=O	.	-	.	.	.	-	.
CC(C)NCC(O)c1ccc(NS(C)(=O)=O)cc1 (centres undefined)	7.8	-	-	-	-	-	-
O=C(O)c1ccccc1N=Nc1ccc(O)cc1	-	-	-	-	-	-	.
Cc1nnc(N/N=C/c2ccc(Br)cc2)n1N	34.0	-	-	-	-	-	-
O=C(CSc1nnc(-c2ccccc2)n1-c1ccc(Cl)cc1)c1ccc(Cl)cc1	.	-	.	.	.	-	.
Cc1cc(C)cc(N(CC(=O)Nc2ccccc2C(=O)N2CCOCC2)S(C)(=O)=O)c1	9.2	-	-	-	-	-	-
C#CCN1C=C(C(=O)OCC)C(C)NS1(=O)=O (centres undefined)	-	-	-	-	-	-	.
COc1ccc(-c2cc(-c3nnc(SCC(=O)Nc4ccccc4-c4ccccc4)n3N)[nH]n2)cc1	.	-	.	.	.	-	.
CC1CCCCC1N(C(=O)c1cc(C2CC2)on1)C1CCCCC1 (centres undefined)	.	-	.	.	.	-	.
COC(=O)[C@]12C[C@H](CC(=O)NCCCCc3ccccc3)C(=O)N(CCc3ccc(OC)c(OC)c3)C1=C[C@H](COCc1ccccc1)O[C@@H]2C	.	-	.	.	.	-	.
COc1ccc(C(=O)NC(=O)COC(=O)C2CC2C)cc1 (centres undefined)	8.0	-	-	-	-	-	-
CCCCCC#CCN1CCN(C23CC4CC(CC(C4)C2)C3)CC1	8.8	.	.	.	.	.	-
CCCCCCN1CCS(=O)(=O)N(Cc2ccc(C)cc2)C(C(=O)OC)C1 (centres undefined)	.	-	.	.	.	-	.
O=C(O)C1=NOC(CNC(=O)c2ccccc2Cl)C1 (centres undefined)	11	-	-	-	-	-	-
O=C(CCCN=C1NS(=O)(=O)c2ccccc21)OCc1ccccc1	8.8	-	-	-	-	-	-
SMILES	bovine MsrA act	Rev-erbA mod	MsrA inh	ASAP1 inh	ARFGAP1 inhibitor	sPLA2-III inh	MsrA act confirm
CCn1c(SCC(=O)N2CCCc3ccccc32)nnc1-c1cccs1	-	-	-	-	-	-	.
CCCOc1ccc(/C=N/NC(=O)C(=O)Nc2ccccn2)cc1	-	-	-	-	-	-	.
Cc1nc(N2CCN(Cc3ccc(Cl)cc3)CC2)c2oc3ccccc3c2n1	-	-	-	-	-	-	.
CC(C)C1C(=O)N(Cc2cn(CC3CCCCC3)nn2)CCS(=O)(=O)N1Cc1ccc(-c2ccc(F)nc2)cc1 (centres undefined)	8.9	-	-	-	-	-	-
O=C(/C=C/c1ccc(O)c(O)c1)O[C@@H]1C[C@](O)(C(=O)O)C[C@@H](O)[C@H]1O	-	-	-	-	-	-	.
CCC[C@H]1[C@@H](NC(=O)NCC)CC[C@@]23CCCN2C(=O)CCC[C@@H]13	.	-	.	.	.	-	.

From PubChem BioAssay
